Assay outcomes from PubChem BioAssay.
Rows were chosen to be rich in hits. Some 2.7% of all compounds tested hit in one or more screens of this group.
Yeast life ext = extends the lifespan of yeast; inhibition of the nicotinamide effect, % at 10 µM; S. cerevisiae growth with nicotinamide, OD615; deaD strain in restrictive glucose medium; 130,000 tested, 0.68% active; AID 775;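 active means inhibition above a set limit, placed 3 SD over the median of all compounds, cut at about 26% in these data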;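 further: 0% = nicotinamide-treated wells and 100% = cells grown without nicotinamide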
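Material: Modified budding yeast, DeaD strain | Medium: Restrictive glucose medium | Probe or stimulus: 1.5 mM nicotinamide | Dosing: Single dose 10 µM compound, 0.25% DMSO | Times: 48 h at 30 °C | Technique: OD615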
RAM network inh = inhibitors of the yeast RAM network | S. cerevisiae dse1pr::URA3 reporter, 5-FOA growth OD615, 2 d; analog-sensitive cbk1-as2 kinase mutant strain | inhibition, % at 50 µM | 190,000 tested, 1.8% active | AID 868;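 active means inhibition above a set limit, 3 SD over mean compound inhibition, cut at about 8.4% in these data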;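 further: 0% = DMSO-only wells with no growth and 100% = 10 µM 1-NA-PP1 full growth; inhibition rescues growth on 5-FOA so higher OD means more RAM inhibition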
SDO1 yeast rescue = sdo1-depleted yeast growth rescue; S. cerevisiae sdo1-depleted JHY4D growth rescue, OD600 30 h; active compounds read high; pdr5 snq2 efflux-pump mutant strain; z-score at 10 µM; 140,000 tested, 0.21% active; AID 817;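 active means z-score above 3 at both the 24 hr and the 30 hr optical density reads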;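 further: z-score against mean and SD of all compound wells on the same plate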
BB579 growth dn = reduces growth of yeast BB579 in restrictive medium | inhibition, % at 10 µM | 140,000 tested, 0.51% active | AID 804 | S. cerevisiae BB579 growth, OD615, 48 h;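 active means inhibition above a set limit, 3 SD over the mean compound inhibition, cut at about 44% in these data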
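System: Saccharomyces cerevisiae DeaD strain BB579, replicative lifespan model yeast. Buffer or medium: restrictive glucose-based CSMM-D medium. Doses: one dose, 10 µM compound with 0.25% DMSO. Timing: 4 h preincubation and 48 h exposure at 30 °C. Detection: turbidity as optical density at 615 nm. Benchmarks: amphotericin B 10 µg/mL, positive.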
* marks the source's active call; other numbers are inactive results; . = not tested or not shown.

SMILES	Yeast life ext	RAM network inh	SDO1 yeast rescue	BB579 growth dn
Cc1cc(NC(=O)C2CC2)ncc1NC(=O)C12CC3CC(CC(C3)C1)C2	28.9*	0.1	-2.26	-30.8
CCCC(=N)C1=C(O)CC(CC(C)SCC)CC1=O (stereo not given)	-9.4	-0.8	0.86	-8.9
O=C(c1ccc(Cn2c(=S)[nH]c3ccc(N4CCOCC4)cc3c2=O)cc1)N1CCN(c2ccc(F)cc2)CC1	.	3.9	.	.
Cn1c(=O)c2ncn(CC(=O)N=Nc3c(O)[nH]c4ccccc34)c2n(C)c1=O	.	1.1	.	.
C=CCOc1c(Cl)cc(CNc2ccc(N(C)C)cc2)cc1OC	-0.7	8.4*	0.37	-65.2
Cc1nc2c(c(C)c1C#N)C(=O)c1ccccc1-2	-6.6	5.2	-0.26	64.0*
O=C(Nc1ccccc1)NC1CCCCC1	42.0*	-0.1	-0.21	-5.5
CCOc1ccc(N/C(SC)=C(/C#N)C(N)=O)cc1	-9.8	0.0	1.28	-21.1
O=C(NCCC1=CCCCC1)C(=O)NCc1ccncc1	.	2.2	.	.
O=S(=O)(Nc1ccc(Cl)cc1)c1ccc(N2CCOCC2)c(NC(=S)NCCN2CCOCC2)c1	.	1.2	.	.
O=C(NCc1ccc(/C=c2\sc3n(c2=O)CCN=3)o1)C(=O)Nc1ccccc1	.	3.9	.	.
CC1CCN(C(=O)C(C)Sc2nc(-c3ccccc3)cc(C(F)(F)F)n2)CC1 (stereo not given)	3.6	8.8*	-0.77	-16.0
COc1ccccc1C(=O)O/N=C(\N)c1ccc(Cl)cc1	-22.0	0.4	-1.74	-21.1
CC1(C)CC(CC(=O)Nc2nccs2)(c2ccccc2)CCO1 (stereo not given)	0.8	0.1	0.33	-3.7
CCc1cc2c(=O)c(-c3ccc4c(c3)OCCO4)coc2cc1OC(=O)c1ccco1	-11.9	0.8	-1.42	-42.7
CC(Sc1nnnn1C)C(=O)Nc1ccc2c(c1)OCCO2 (stereo not given)	.	2.7	.	.
CCOCC(=O)Nc1nc2c(s1)C(=O)CC(C)(C)C2	-13.0	1.7	0.55	45.0*
O=C(NC1CCS(=O)(=O)C1)c1cccc(S(=O)(=O)N2CCCC2)c1 (stereo not given)	.	1.1	.	.
CC(c1ccco1)N(C(=O)c1ccccc1NS(=O)(=O)c1ccc(Cl)c([N+](=O)[O-])c1)c1ccccn1 (stereo not given)	40.4*	0.5	-1.75	-24.7
CC1(C)CC(=O)C(N=Nc2cc3c(cc2[N+](=O)[O-])OCCO3)=C(O)C1	.	9.5*	.	.
COC(=O)CC1=NN(c2ccc(OC)cc2)C(=O)/C1=C\c1ccc(Cl)cc1	31.4*	4.0	0.24	-24.1
NC1=NC(=O)/C(=C/c2cn(CCC(=O)O)nc2-c2ccc(Cl)cc2)S1	2.0	8.6*	0.34	-20.1
COc1ccc(Nc2ccc3c(c2)=NC2(CCCCC2)[N+]=3[O-])cc1	-8.2	8.9*	-0.92	-17.6
Oc1ccc(-c2csc(-c3ccccc3)n2)cc1O	-20.4	-1.8	-2.47	82.6*
Cc1ccc(-n2nnnc2SCC(=O)NC2CCCc3ccccc32)c(C)c1 (stereo not given)	-1.9	8.5*	-0.53	-47.5
SMILES	Yeast life ext	RAM network inh	SDO1 yeast rescue	BB579 growth dn
Cc1ccc(S(=O)(=O)N2CCC(=O)N(CCOCc3ccc(C(F)(F)F)cc3)CC2)cc1	8.2	0.8	-0.84	-40.5
O=C(NNC(=S)NCCc1ccccc1)c1ccc(Br)s1	.	2.4	.	.
CCOC(=O)c1cc(-c2ccc(Cl)cc2)nc2c1c(=O)[nH]c(=O)n2CCOC	.	3.1	.	.
CC(C)CCNCC(O)CON=C1c2ccccc2-c2ccccc21 (stereo not given)	.	-1.4	.	.
Cc1cc(/C=C\c2nc(O)c([N+](=O)[O-])c(=O)[nH]2)c(C)n1-c1ccccc1	.	8.7*	.	.
Cc1cccc(Oc2nc(CN3CCOCC3)nc3sc4c(c23)CCCC4)c1	32.9*	0.4	-2.26	-27.8
CN1C(=O)C(O)(CC(=O)/C=C/c2ccco2)c2cc(Br)ccc21 (stereo not given)	.	2.9	.	.
CCOc1ccc(/C=N/OCC(=O)NC(c2ccccc2)c2ccccc2)cc1	6.8	10.5*	-1.15	-31.3
CC(C)N(C)C(=O)C(=O)c1cccn1-c1cccc(Cl)c1C#N	.	-0.1	.	.
Cc1ccc(SCCOCCN2CCc3ccccc3C2)cc1	9.8	0.1	-0.45	-33.3
CCOc1ccc(N/N=C(/C#N)C(N)=O)cc1	-7.9	-0.6	-1.43	96.8*
O=C(/C=C/c1cccc([N+](=O)[O-])c1)Nc1ccc(NC(=O)c2cccs2)cc1	-3.3	1.0	0.63	-32.6
O=C(Nc1cccc(Cl)c1)c1ccc2c(=O)n3c(nc2c1)CCCCC3	59.2*	-0.7	-2.19	-39.3
Nc1cc2sc(-c3ccc(C(=O)O)cc3)nc2cc1Cl	-5.1	4.0	0.2	-19.6
CCOc1ccc(/C(O)=C2/C(=O)C(=O)N(c3cc(C)on3)C2c2ccc(C(=O)OC)cc2)cc1 (stereo not given)	-1.7	1.8	-0.11	-24.3
CCCn1c(Nc2nc3ccccc3n2C)nc2ccccc21	-29.7	-0.3	1.06	89.8*
c1ccc(NC2=Nc3cccc4cccc2c34)cc1	.	3.6	.	.
O=C(Nc1ccc(C(=O)O)cc1)/C(=C\c1ccc2c(c1)OCO2)NC(=O)c1ccc(Br)cc1	.	10.7*	.	.
CCOc1ccc(OCC)c(NC(=O)CN2CCN(c3cc(C)ccc3C)CC2)c1	-1.7	8.7*	-0.49	-28.6
CCCCCCn1c(CN2CCN(Cc3ccccc3)CC2)nc2c1c(=O)n(C)c(=O)n2C	27.4*	1.2	-1.19	-37.0
CC(C)(C)c1cc(C(c2cccnc2)N2CCN(CCO)CC2)cc(C(C)(C)C)c1O (stereo not given)	17.6	-1.5	-2.23	95.7*
CC(=O)C1=C(C)N(CC2CC2)C(=O)N[C@H]1c1ccc(Br)cc1	0.5	2.4	-0.71	-20.9
Cc1ccc(C)c(NC(=O)c2ccc3ccccc3n2)c1	-11.4	10.4*	-1.43	-34.5
CN(CC(O)CON=C1c2ccccc2-c2ccccc21)S(=O)(=O)c1ccc(Br)cc1 (stereo not given)	-0.9	9.3*	-0.07	-14.2
O=c1cc(-c2ccccc2)[nH]n1-c1nc2ccccc2[nH]1	-25.9	1.5	2.13	97.3*
SMILES	Yeast life ext	RAM network inh	SDO1 yeast rescue	BB579 growth dn
COc1ccc(/C=C2\SC(=S)N(CCCC(=O)NNC(=O)c3ccccc3O)C2=O)cc1	.	0.0	.	.
COc1c(C)cc(C(=O)C2CCCN(C(=O)c3snnc3C)C2)cc1C (stereo not given)	.	0.9	.	.
COc1ccc(N/N=C(\C#N)C(N)=O)cc1	6.8	2.2	-1.56	58.5*
O=C(CCCSc1nnnn1-c1cccc2ccccc12)c1ccc(F)cc1	-1.4	9.4*	-1.58	-31.5
CC(C(=O)NC(C)(C)C)N1C(=O)c2cccc3cccc(c23)C1=O (stereo not given)	.	0.7	.	.
CC(C)(C)n1nnnc1C(c1cccnc1)N(Cc1ccccc1)Cc1ccco1 (stereo not given)	-9.9	-0.4	-0.98	-34.7
CCn1c(=O)c2cc(C(=O)NCCN3CCOCC3)sc2c2ccccc21	-9.9	-1.0	1.93	5.7
COc1cccc(C(=O)O/N=C(\N)c2ccncc2)c1	-24.7	3.8	1	6.1
CC(=O)c1ccc(-n2c(CCC(=O)O)ccc2-c2cccs2)cc1	-26.7	9.7*	0.77	-37.3
COc1ccccc1N(CC(O)COc1ccccc1C)S(=O)(=O)c1ccccc1 (stereo not given)	10.7	9.7*	-0.88	-69.7
